# Experimental data reported in ChEMBL document CHEMBL3739347, “Tubulin modulating antifungal and antiproliferative pyrazinone derivatives” (Bioorg Med Chem, 2016).
# Legend:
# Assay type in all cases: functional
# [1] = tested on: Parastagonospora nodorum; experiment: Antifungal activity against Stagonospora nodorum infected in wheat seedlings at 40 ppm relative to control
# Method in brief: (§1)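 Wheat seedlings, treated the day before, inoculated with a Stagonospora nodorum spore suspension. Held in a saturated atmosphere at 20 °C for 48 h, then 5 days in a growth chamber at 22 °C, then disease rated. Rates in ppm. Scored as percent control relative to untreated control plants.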
# [2] = tested on: Botrytis cinerea; experiment: Antifungal activity against Botryotinia fuckeliana infected in orange pixie tomato seedlings at 40 ppm relative to control
# Method in brief: (§2)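 Orange Pixie tomato seedlings sprayed to run-off with test suspension, then inoculated next day with a Botryotinia fuckeliana spore suspension. Kept saturated at 20 °C for 48 h, then 1 more day at 24 °C in a growth chamber before rating. Rates in ppm. Expressed as percent control relative to untreated control plants.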
# [3] = tested on: Botrytis cinerea; experiment: Antifungal activity against Botryotinia fuckeliana infected in orange pixie tomato seedlings at 200 ppm relative to control; method in brief: as §2
# [4] = tested on: Parastagonospora nodorum; experiment: Antifungal activity against Stagonospora nodorum infected in wheat seedlings at 200 ppm relative to control; method in brief: as §1
# [5] = tested on: Puccinia triticina; experiment: Antifungal activity against Puccinia recondita f. sp. tritici infected in wheat seedlings at 200 ppm relative to control
# Method in brief: (§3)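 Test suspension sprayed to run-off on Stevens wheat seedlings. Next day inoculated with a Puccinia recondita f. sp. tritici spore suspension. Held 24 h in a saturated atmosphere at 20 °C, then 7 days in a 20 °C growth chamber before disease rating. Rates in ppm. Given as percent control versus untreated control plants.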
# [6] = tested on: Puccinia triticina; experiment: Antifungal activity against Puccinia recondita f. sp. tritici infected in wheat seedlings at 40 ppm relative to control; method in brief: as §3
# [7] = tested on: Botrytis cinerea; experiment: Antifungal activity against Botryotinia fuckeliana infected in orange pixie tomato seedlings at 10 ppm relative to control; method in brief: as §2
# [8] = tested on: Botrytis cinerea; experiment: Antifungal activity against Botryotinia fuckeliana infected in orange pixie tomato seedlings at 2 ppm relative to control; method in brief: as §2
# [9] = tested on: Puccinia triticina; experiment: Antifungal activity against Puccinia recondita f. sp. tritici infected in wheat seedlings at 10 ppm relative to control; method in brief: as §3
# [10] = tested on: Puccinia triticina; experiment: Antifungal activity against Puccinia recondita f. sp. tritici infected in wheat seedlings at 2 ppm relative to control; method in brief: as §3
# [11] = tested on: Parastagonospora nodorum; experiment: Antifungal activity against Stagonospora nodorum infected in wheat seedlings at 10 ppm relative to control; method in brief: as §1
# [12] = tested on: Parastagonospora nodorum; experiment: Antifungal activity against Stagonospora nodorum infected in wheat seedlings at 2 ppm relative to control; method in brief: as §1
SMILES,Activity [1] [%],Activity [2] [%],Activity [3] [%],Activity [4] [%],Activity [5] [%],Activity [6] [%],Activity [7] [%],Activity [8] [%],Activity [9] [%],Activity [10] [%],Activity [11] [%],Activity [12] [%]
CC[C@H](C)Cn1c(-c2c(F)cccc2F)c(Cl)nc(-n2cncn2)c1=O,94,100,100,100,98,98,–,–,–,–,–,–
O=c1c(-n2cccn2)nc(Cl)c(-c2c(F)cc(F)cc2F)n1-c1ccc(Cl)cc1,100,99,–,–,–,100,99,92,100,96,100,78
CC(C)Cn1c(C(C)(C)C)c(Cl)nc(-n2cccn2)c1=O,0,0,0,0,0,0,–,–,–,–,–,–
CC(Cn1c(-c2c(F)cc(F)cc2F)c(Cl)nc(-n2cccn2)c1=O)C(F)(F)F (configuration not stated),100,99,–,–,–,100,99,99,100,92,0,0
CC(C)Cn1c(-c2c(F)cccc2F)c(Cl)nc(-c2cccnc2)c1=O,0,0,–,–,–,0,0,0,0,0,0,0
Cc1nc(-n2cccn2)c(=O)n(CC(C)C)c1-c1c(F)cccc1F,98,100,–,–,–,100,99,0,92,0,0,0
O=c1c(-n2cccn2)nc(Cl)c(-c2c(F)cc(F)cc2F)n1-c1ccccc1Cl,100,100,–,–,–,100,100,99,100,97,94,0
CC(C)Cn1c(C(C)C)c(Cl)nc(-n2cccn2)c1=O,0,99,99,0,98,18,–,–,–,–,–,–
O=c1c(-n2cccn2)nc(Cl)c(-c2c(F)cc(F)cc2F)n1CC(F)(F)C(F)(F)C(F)(F)F,99,100,–,–,–,99,99,38,96,68,78,0
O=c1c(-n2cccn2)nc(Cl)c(-c2c(F)cc(F)cc2F)n1-c1cccc(Cl)c1,99,100,–,–,–,100,99,97,99,86,99,73
CC(C)Cn1c(-c2c(F)cccc2F)c(Cl)nc(-c2ccccn2)c1=O,0,99,100,99,99,85,–,–,–,–,–,–
